Assay results published in ChEMBL document CHEMBL4052787, “Development of novel LP1-based analogues with enhanced delta opioid receptor profile” (Bioorg Med Chem, 2017).
Activity calls are given as the source filed them. The calls are words filed in the database; no cut-off is given here.

Key:
[1] = target: Mu-type opioid receptor (Cavia porcellus) (UniProt P97266); assay: Antagonist activity at MOR in Dunkin-Hartley guinea pig ileum assessed as inhibition of electrically induced contractions after 5 mins by measuring ratio of IC50 for test compounds in presence and absence of NLX
Method in brief: (§1)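 Isolated tissue (ileum for MOR/KOR, vas deferens for DOR) pre-incubated with a 1 μM selective antagonist (NLX or NTI 20 min; norBNI 30 min), then agonist curves repeated. Ke from ratio of IC50 with and without antagonist, by single dose method. Mean ± SEM of four independent tissues.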

[2] = target: Mu-type opioid receptor (Rattus norvegicus, UniProt P33535); assay: Displacement of [3H]-DAMGO from MOR in rat brain membranes by liquid scintillation counting analysis; format: cell membranes, Membrane
Method in brief: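 Rat brain membranes, 0.4 mg/ml protein, incubated 45 min at 35 °C with 1 nM [3H]-DAMGO in 50 mM Tris-HCl pH 7.4. Filtration on PEI-presoaked GF/B filters, scintillation counting. Ki calculated; three experiments, each in duplicate.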

[3] = organism: Rattus norvegicus; assay: Antinociceptive activity in rat assessed as reduction in response to heat pretreated with naloxone for 30 mins prior to compound treatment by tail-flick test; format: functional
[4] = target: Kappa-type opioid receptor (Cavia porcellus) (UniProt P41144); assay: Antagonist activity at KOR in Dunkin-Hartley guinea pig ileum assessed as inhibition of electrically induced contractions after 5 mins by measuring ratio of IC50 for test compounds in presence and absence of nBNI; method in brief: as §1
[5] = target: mu/kappa opioid receptor (Cavia porcellus, UniProt P41144+P97266); assay: Agonist activity at MOR/KOR in Dunkin-Hartley guinea pig ileum assessed as inhibition of electrically induced contractions after 5 mins
Method in brief: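 Guinea pig ileum longitudinal muscle/myenteric plexus strips from male guinea pigs (200–300 g), 2 g load. Transmural single pulses 0.1 Hz, 0.3 ms, 200 mA. After 60–90 min equilibration in Krebs, compounds added cumulatively, at least 5 min each. Percent inhibition of contraction; IC50 by linear regression of log concentration–effect curves, at least three trials.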

[6] = organism: Mus musculus; assay: Antagonist activity at DOR in CD-1 mouse vasa deferentia assessed as inhibition of electrically induced contractions after 5 mins by measuring ratio of IC50 for test compounds in presence and absence of […]; method in brief: as §1
[7] = target: Kappa-type opioid receptor (Cavia porcellus) (UniProt P41144); assay: Potency index, ratio of LP1 Ki to compound Ki for KOR in guinea pig brain membranes; format: cell membranes; details: Membrane
[8] = test system: Rattus norvegicus; assay: Antinociceptive activity in rat assessed as reduction in response to heat administered ip measured 240 mins post dose by tail-flick test; format: functional, organism-based
[9] = Ratio of Ki for KOR in guinea pig brain membranes to Ki for MOR in rat brain membranes; format: cell membranes
Method in brief: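 Ratio of KOR Ki (guinea pig brain, 1 nM [3H]-(+)-U69,593, 30 min at 30 °C) to MOR Ki (rat brain, 1 nM [3H]-DAMGO, 45 min at 35 °C).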

[10] = target: Kappa-type opioid receptor (Cavia porcellus, UniProt P41144); assay: Displacement of [3H]-(+)-U69,593 from KOR in guinea pig brain membranes by liquid scintillation counting analysis; format: cell membranes, Membrane
Method in brief: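 Guinea pig brain membranes (0.5 mg/ml) incubated 30 min at 30 °C with 1 nM [3H]-(+)-U69,593. Compounds tested from 10^-11 to 10^-5 M. Nonspecific binding with 10 μM unlabeled naloxone. GF/B filtration, liquid scintillation counting. Ki calculated; means of three experiments, each in duplicate.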

[11] = organism: Rattus norvegicus; assay: Ratio of Ki for DOR in rat brain membranes to Ki for MOR in rat brain membranes; format: cell membranes
Method in brief: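 Ratio of Ki values: DOR Ki (rat brain, [3H]-DPDPE, 2 nM) divided by MOR Ki (rat brain, [3H]-DAMGO, 1 nM), both from 45 min, 35 °C competition binding in 50 mM Tris-HCl pH 7.4.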

[12] = target: Delta-type opioid receptor (Rattus norvegicus, UniProt P33533); assay: Displacement of [3H]-DPDPE from DOR in rat brain membranes by liquid scintillation counting analysis; format: cell membranes, Membrane
Method in brief: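 Rat brain membranes at 0.5 mg/ml protein, 45 min at 35 °C with 2 nM [3H]-DPDPE in 50 mM Tris-HCl pH 7.4. Competitor range 10^-11 to 10^-5 M. Nonspecific binding with 10 μM naloxone. Filtered through PEI-soaked GF/B, scintillation counted. Ki derived; three separate experiments in duplicate.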

[13] = Agonist activity at DOR in CD-1 mouse vasa deferentia assessed as inhibition of electrically induced contractions after 5 mins
Method in brief: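 Mouse vas deferens at 0.5 g tension; after equilibration, pulses 20 Hz, 0.5 ms, 1 s duration every 40 s. After 60 min equilibration in Krebs, cumulative compound additions, minimum 5 min apart. Contraction inhibition as percent of baseline; IC50 from linear regression of log concentration–effect curves, at least three trials.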

[14] = test system: Rattus norvegicus; assay: Antinociceptive activity in rat assessed as reduction in response to heat administered ip measured 60 mins post dose by tail-flick test; format: functional
[15] = test system: Rattus norvegicus; assay: Antinociceptive activity in rat assessed as reduction in response to heat administered ip measured 45 to 180 mins post dose by tail-flick test; format: functional, organism-based

Sequence of Kappa-type opioid receptor (P41144 whole entry): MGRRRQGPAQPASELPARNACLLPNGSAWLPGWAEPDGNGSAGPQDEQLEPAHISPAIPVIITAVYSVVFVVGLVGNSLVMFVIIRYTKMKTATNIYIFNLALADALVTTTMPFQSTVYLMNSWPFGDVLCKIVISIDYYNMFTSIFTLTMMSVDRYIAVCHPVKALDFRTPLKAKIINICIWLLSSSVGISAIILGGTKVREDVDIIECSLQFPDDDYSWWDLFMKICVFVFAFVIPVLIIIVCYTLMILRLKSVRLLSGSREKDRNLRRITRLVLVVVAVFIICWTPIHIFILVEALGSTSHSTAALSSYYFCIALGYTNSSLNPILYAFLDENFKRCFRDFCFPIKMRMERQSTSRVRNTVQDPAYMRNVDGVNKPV
Sequence of Kappa-type opioid receptor (Cavia porcellus) (P41144 whole entry): as above
Sequence of Mu-type opioid receptor (Cavia porcellus) (P97266 whole entry): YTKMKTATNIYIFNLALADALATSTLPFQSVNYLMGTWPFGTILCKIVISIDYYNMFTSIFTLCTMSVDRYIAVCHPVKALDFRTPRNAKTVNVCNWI
Sequence of Delta-type opioid receptor (P33533 whole entry): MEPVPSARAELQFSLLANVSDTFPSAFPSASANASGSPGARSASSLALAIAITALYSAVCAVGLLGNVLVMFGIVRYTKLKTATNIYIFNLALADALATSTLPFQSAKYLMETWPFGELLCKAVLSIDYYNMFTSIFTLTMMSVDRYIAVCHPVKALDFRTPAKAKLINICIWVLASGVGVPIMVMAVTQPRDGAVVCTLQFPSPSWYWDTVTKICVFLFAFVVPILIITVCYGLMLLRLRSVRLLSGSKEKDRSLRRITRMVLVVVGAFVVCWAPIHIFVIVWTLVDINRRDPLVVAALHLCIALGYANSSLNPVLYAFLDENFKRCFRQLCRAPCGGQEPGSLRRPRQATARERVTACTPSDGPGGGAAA
Sequence of Mu-type opioid receptor (P33535 whole entry): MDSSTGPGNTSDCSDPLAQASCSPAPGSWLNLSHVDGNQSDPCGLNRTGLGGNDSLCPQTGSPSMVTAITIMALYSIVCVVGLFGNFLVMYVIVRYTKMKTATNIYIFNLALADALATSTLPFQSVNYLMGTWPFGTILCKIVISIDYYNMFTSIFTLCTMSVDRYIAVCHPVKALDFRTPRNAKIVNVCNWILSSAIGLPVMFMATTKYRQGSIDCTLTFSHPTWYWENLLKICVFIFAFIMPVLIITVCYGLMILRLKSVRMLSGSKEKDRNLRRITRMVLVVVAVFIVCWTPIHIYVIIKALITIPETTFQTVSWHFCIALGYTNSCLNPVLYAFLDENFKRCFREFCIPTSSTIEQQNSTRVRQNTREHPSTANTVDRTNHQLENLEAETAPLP

| Structure (SMILES) | Ke [1] | Ki [2] | Activity [3] | Ke [4] | IC50 [5] | Ke [6] | Ratio Ki [7] | Activity [8] | Ratio Ki [9] | Ki [10] | Ratio Ki [11] | Ki [12] | IC50 [13] | ED50 ([14]; 1 h) | Activity [15] | Activity [14] |
| --- | --- | --- | --- | --- | --- | --- | --- | --- | --- | --- | --- | --- | --- | --- | --- | --- |
| C[C@H]1[C@H]2Cc3ccc(O)cc3[C@]1(C)CCN2C[C@@H](O)c1ccccc1 | 21 nM | 0.5 nM | inactive | 9 nM | 9.9 nM | 5.4 nM | 49 | Dose-dependent effect | 4.44 | 2.22 nM | 1.6 | 0.8 nM | 11.8 nM | – | – | – |
| C[C@H]1[C@H]2Cc3ccc(O)cc3[C@]1(C)CCN2CCC(=O)Nc1ccccc1 | 2.3 nM | – | – | 10.8 nM | 1.9 nM | – | – | – | 132 | – | 33.8 | – | 1240 nM | – | – | – |
| C[C@H]1[C@H]2Cc3ccc(O)cc3[C@]1(C)CCN2CC(C)(O)c1ccccc1 (stereo partly specified) | – | 60 nM | – | – | 194.4 nM | – | 10 | – | 0.17 | 10.5 nM | 2.66 | 160 nM | 794 nM | – | – | – |
| COC(CN1CC[C@@]2(C)c3cc(O)ccc3C[C@@H]1[C@@H]2C)c1ccccc1 (stereo partly specified) | 19 nM | 1.08 nM | inactive | > 3000 nM | 21.5 nM | 3.9 nM | 7 | Dose-dependent effect | 14.1 | 15.2 nM | 6.1 | 6.6 nM | 4.4 nM | 0.9 mg/kg | Active | – |
| C[C@H]1[C@H]2Cc3ccc(O)cc3[C@]1(C)CCN2C[C@H](O)c1ccccc1 | 35 nM | 2.47 nM | inactive | 20 nM | 49.2 nM | 4 nM | 15 | Dose-dependent effect | 2.95 | 7.3 nM | 3.88 | 9.6 nM | 10.8 nM | – | – | – |
| CN1CC[C@]23c4c5ccc(O)c4O[C@H]2[C@@H](O)C=C[C@H]3[C@H]1C5 | – | – | – | – | – | – | – | – | – | – | – | – | – | – | – | inactive |
